Active and inactive are the calls of the source. No cut-off for these calls is given here.
Columns and labels:
L1210 [1] = experiment: Antitumor activity against 5-azacytidine-resistant mouse L1210 cells allografted in ip dosed mouse assessed as increase in life span at optimal dose administered qd from day 1 to day 9 post tumor implantation relative to control; assay type: functional
Method in brief: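 An L1210 subline resistant to 5-azacytidine (L1210/AZA) was implanted ip in mice. Drug given ip in 0.9% saline, dose-response in twofold steps, dose in mg/kg per injection. % ILS over untreated control survival at the optimal dose. Test minus control body-weight change on day 5.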

L1210 [2] = experiment: Antitumor activity against mouse L1210 cells allografted in po dosed mouse assessed as increase in life span at optimal dose administered qd from day 1 to day 9 post tumor implantation relative to control; assay type: functional
Method in brief: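 Mice bearing ip-implanted L1210 were dosed orally, nonfasting, with compound in 0.9% saline. Dose-response in twofold steps, mg/kg per dose. % ILS relative to untreated controls at the optimal dose. Weight change (test minus control) on day 5.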

L1210 [3] = experiment: Antitumor activity against mouse L1210 cells allografted in ip dosed mouse assessed as dose required for minimal activity administered qd on day 1, 5 and 9 post tumor implantation; assay type: functional; conditions: 24 h, read-out: MED
Method in brief: (§1)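 Tumour cells were implanted ip (intracerebrally for IC-L1210), with the compound given in 0.9% saline ip, or orally to nonfasting mice in PO-L1210. Dose–response series each halved the preceding dose, expressed as mg/kg per injection. Activity was read as % increase in life-span (% ILS) over untreated controls, and from this the minimum, optimal and maximum active doses were taken.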

L1210 [4] = experiment: Antitumor activity against mouse L1210 cells allografted in po dosed mouse assessed as dose required for minimal activity administered qd from day 1 to day 9 post tumor implantation; assay type: functional; conditions: read-out: MED; method in brief: as §1
B16 = experiment: Antitumor activity against mouse B16 cells allografted in ip dosed mouse assessed as dose required for minimal activity administered qd from day 1 to day 9 post tumor implantation; assay type: functional; conditions: read-out: MED; method in brief: as §1
Mus musculus [5] = experiment: Toxicity in ip dosed mouse allografted with mouse P388 cells assessed as dose required for optimal activity administered qd from day 1 to day 9 post tumor implantation; assay type: organism-based; conditions: in vivo; method in brief: as §1
Mus musculus [6] = experiment: Toxicity in ip dosed mouse allografted with mouse B16 cells assessed as dose required for optimal activity administered qd from day 1 to day 9 post tumor implantation; assay type: organism-based; conditions: in vivo; method in brief: as §1
L1210 [7] = experiment: Antitumor activity against mouse L1210 cells allografted in ip dosed mouse assessed as dose required for maximal activity administered qd on day 1 post tumor implantation; assay type: functional; method in brief: as §1
L1210 [8] = experiment: Antitumor activity against mouse L1210 cells allografted in ip dosed mouse assessed as dose required for maximal activity administered qd from day 1 to day 9 post tumor implantation; assay type: functional; method in brief: as §1
[9] = Drug degradation in 1 N ammonium hydroxide solution assessed as l-beta-D-Ribofuranosyl-3-guanylurea level; assay type: physicochemical
[10] = Therapeutic index, ratio of toxicity in ip dosed mouse allografted with mouse L1210 cells assessed as optimal dose required for maximum increase in life span to antitumor activity against mouse L1210 cells allografted in ip dosed mouse assessed as lowest dose required for 40% increase in life span; assay type: organism-based; conditions: in vivo, read-out: TI
Method in brief: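 Mice tumored ip with L1210 and treated ip on days 1-9 (QD1-9) with drug in 0.9% saline, using serial twofold dose dilutions. Survival gain over untreated controls was expressed as % ILS. Dose-response relationships came from five QD1-9 experiments. TI = optimal dose for maximum % ILS ÷ lowest dose giving 40% ILS.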

[11] = Therapeutic index, ratio of toxicity in ip dosed mouse allografted with mouse L1210 cells assessed as highest dose required for 40% increase in life span to antitumor activity against mouse L1210 cells allografted in ip dosed mouse assessed as lowest dose required for 40% increase in life span; assay type: organism-based; conditions: in vivo, read-out: TI
Method in brief: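 L1210 cells implanted ip in mice. Drug in 0.9% saline given ip once daily on days 1-9 (QD1-9), dose-response with each dose half of the next higher. % ILS measured against untreated controls. Dose-response data were pooled from five QD1-9 experiments. TI = highest dose giving 40% ILS ÷ lowest dose giving 40% ILS.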

L1210 [12] = experiment: Cytotoxicity against mouse L1210 cells assessed as cessation of growth; assay type: functional, cell-based
L1210 [13] = experiment: Cytotoxicity against mouse L1210 cells assessed as cessation of growth in presence of cytidine; assay type: functional, cell-based
L1210 [14] = experiment: Cytotoxicity against mouse L1210 cells assessed as cessation of growth in presence of uridine; assay type: functional, cell-based
[15] = Half life of the compound at 25 degC at pH 7 by HPLC analysis; assay type: physicochemical
L1210 [16] = experiment: Antitumor activity against mouse L1210 cells allografted in ip dosed mouse assessed as change in body weight at optimal dose administered qd on day 1 post tumor implantation measured on day 5 relative to control; assay type: functional
Method in brief: (§2)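 Mice bearing tumour cells implanted ip (intracerebrally in the IC-L1210 system) got compound in 0.9% saline ip on the stated schedule, or orally to nonfasting animals in the PO-L1210 system. Day-1 dosing, per day, or every 6 h counted from implantation. The value is the difference in average body weight change (g) on day 5 between the optimal-dose group (T) and controls (C).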

[17] = Drug degradation in lactated Ringer's solution at 25 degC after 4.7 hrs; assay type: physicochemical; conditions: read-out: Drug degradation
Mus musculus [18] = experiment: Toxicity in ip dosed mouse allografted with 5-azacytidine-resistant mouse L1210 cells assessed as dose required for optimal activity administered qd from day 1 to day 9 post tumor implantation; assay type: organism-based; conditions: in vivo; method in brief: as §1
[19] = Solubility of the compound in water at pH 6; assay type: physicochemical
[20] = Chemical stability in 1 N ammonium hydroxide solution at room temperature after 7 days; assay type: physicochemical; conditions: 168 h
Method in brief: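 The compound was stored 7 days at room temperature in 1 N ammonium hydroxide, then recovered and checked as the free base.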

L1210 [21] = experiment: Antitumor activity against 5-azacytidine-resistant mouse L1210 cells allografted in ip dosed mouse assessed as change in body weight at optimal dose administered qd from day 1 to day 9 post tumor implantation measured on day 5 relative to control; assay type: functional; method in brief: as §2

SMILES | ILS (L1210 [1]) [%] | ILS (L1210 [2]) [%] | minimal effective dose (L1210 [3]) [mg/kg] | minimal effective dose (L1210 [4]) [mg/kg] | Activity (Mus musculus [5]) [mg/kg] | Activity (Mus musculus [6]) [mg/kg] | MAD (L1210 [7]) [mg/kg] | MAD (L1210 [8]) [mg/kg] | selectivity ratio [10] | selectivity ratio [11] | Activity (L1210 [16]) [g] | further results
Nc1ncn([C@@H]2O[C@H](CO)[C@@H](O)[C@H]2O)c(=O)n1 [AZACITIDINE] | 0 | 24 | 5 | 1.56 | 3 | 3 | 100 | 3.13 | 7.5 | 14 | -3.8 | minimal effective dose (B16): 1.5 mg/kg; Stability [9]: Unstable; Activity (L1210 [12]): Active; Activity (L1210 [13]): inactive; Activity (L1210 [14]): inactive; half-life [15]: 2880 min; degraded at 4.7 h [17]: 15%
Cl.NC1=NC(=O)N([C@@H]2O[C@H](CO)[C@@H](O)[C@H]2O)CN1 | 0 | 50 | 12.5 | 200 | 100 | 100 | 1600 | 200 | 10 | 40 | -3.1 | Activity (Mus musculus [18]): 25 mg/kg; solubility [19]: 40 mg/mL; Stability [20]: Stable; Activity (L1210 [21]): 0.1 g
